≈ marks a conversion by molar mass, not a printed value.
What was measured:
[1] = Prodrug conversion assessed as 1-[S]-(Chloromethyl)-5-hydroxy-3-{{5-[5-(4-methyldithio-3,3- dimethyl butyryl)indol-2-yl-carbonyl amino]indole-2-yl}carbonyl}- 1,2-dihydro-3H-benz[e]indole formation in presence of porcine mucosa alkaline phosphatase at pH 7.4; assay type: physicochemical; conditions: pig, isolated protein
[2] = Solubility of the compound in 100% buffer at pH 7 at 1.5 mg sonicated for 45 mins followed by centrifugation for 45 mins by UV/Vis spectroscopy; assay type: physicochemical
[3] = Solubility of the compound in 10% DMA and 90% buffer at pH 7 at 1.5 mg sonicated for 45 mins followed by centrifugation for 45 mins by UV/Vis spectroscopy; assay type: physicochemical
In short: (§1)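 About 1.5 mg of compound is sonicated for 45 min in pH 7.0 buffer containing 10% or 20% DMA, then centrifuged at 1400g for 45 min. Supernatant concentration is read by UV/vis at 340 nm. ε at pH 7.0 is 41500 M⁻¹ cm⁻¹ for DC1–SR₂ compounds and 34500 M⁻¹ cm⁻¹ for phosphate prodrugs.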

[4] = Solubility of the compound in 20% DMA and 80% buffer at pH 7 at 1.5 mg sonicated for 45 mins followed by centrifugation for 45 mins by UV/Vis spectroscopy; assay type: physicochemical; in short: as §1
[5] = Cytotoxicity against human NAMALWA cells assessed as cell survival after 72 hrs by clonogenic assay; assay type: functional, cell-based; conditions: NAMALVA
In short: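 Cells were kept in RPMI 1640 with 10% heat-inactivated FBS at 37 °C and 6% CO₂. They were plated at 1000–5000 cells/well and exposed to 0–3 nM test agent for 72 h. Medium was then replaced and colonies grew for 7–10 days in total after plating. Colonies were fixed and stained with 0.2% crystal violet in 10% formalin/PBS, then counted. Surviving fraction = colonies in treated wells / colonies in control wells; IC₅₀ was taken from this.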

[6] = Cytotoxicity against human NAMALWA cells assessed as cell survival after 72 hrs in presence of bovine alkaline phosphatase by clonogenic assay; assay type: functional, cell-based; conditions: NAMALVA
In short: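 Clonogenic assay: cells in RPMI 1640 with 10% heat-inactivated FBS were plated at 1000–5000 cells/well. Test agent (0–3 nM) was combined with alkaline phosphatase from bovine liver, and cells were exposed for 72 h. Colonies then grew for 7–10 days after plating and were stained with 0.2% crystal violet in 10% formalin/PBS. Surviving fraction is relative to untreated control wells.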

[7] = Prodrug activation assessed as enzyme-mediated compound dephosphorylation in presence of calf intestine alkaline phosphatase P7923 at pH 7.4 by HPLC; conditions: cattle, isolated protein
[8] = Prodrug activation assessed as enzyme-mediated compound dephosphorylation in presence of porcine intestine mucosa alkaline phosphatase P4002 at pH 7.4 by HPLC; conditions: pig, isolated protein
[9] = Prodrug activation assessed as enzyme-mediated compound dephosphorylation in presence of rabbit intestine alkaline phosphatase P2256 at pH 7.4 by HPLC; conditions: isolated protein
[10] = Prodrug activation assessed as enzyme-mediated compound dephosphorylation in presence of calf intestine mucosa alkaline phosphatase P79390 at pH 7.4 by HPLC; conditions: cattle, isolated protein
[11] = Solubility in DMSO at 1.5 mg sonicated for 45 mins followed by centrifugation for 45 mins by UV/Vis spectroscopy; assay type: physicochemical; conditions: 0.75 h
In short: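 Solid compound (~1.5 mg) in the stated solvent was sonicated 45 min, then centrifuged at 1400g for 45 min. The supernatant concentration was read by UV/vis at 340 nm, using ε = 41500 M⁻¹ cm⁻¹ for the free phenols and 34500 M⁻¹ cm⁻¹ for the phosphate prodrugs (pH 7.0 values).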

[12] = Solubility in water containing 5% THF at 1.5 mg sonicated for 45 mins followed by centrifugation for 45 mins by UV/Vis spectroscopy; assay type: physicochemical; conditions: 0.75 h
[13] = Solubility in water containing 5% acetone at 1.5 mg sonicated for 45 mins followed by centrifugation for 45 mins by UV/Vis spectroscopy; assay type: physicochemical; conditions: 0.75 h
[14] = Solubility in water containing 5% dioxane at 1.5 mg sonicated for 45 mins followed by centrifugation for 45 mins by UV/Vis spectroscopy; assay type: physicochemical; conditions: 0.75 h
[15] = Solubility in water containing 5% DMF at 1.5 mg sonicated for 45 mins followed by centrifugation for 45 mins by UV/Vis spectroscopy; assay type: physicochemical; conditions: 0.75 h
[16] = Prodrug conversion assessed as 1 - [ S ] - ( Ch l o r ome t h y l ) - 5 - h y d r o x y - 3 - { { 5 - [ 5 - ( 3 -methyldithiopropionyl)indol-2-yl-carbonyl amino]indole-2-yl}- carbonyl}-1,2-dihydro-3H-benz[e]indole formation in presence of rabbit intestine alkaline phosphatase at pH 7.4; assay type: physicochemical; conditions: in vitro
[17] = Prodrug conversion assessed as 1 - [ S ] - ( Ch l o r ome t h y l ) - 5 - h y d r o x y - 3 - { { 5 - [ 5 - ( 3 -methyldithiopropionyl)indol-2-yl-carbonyl amino]indole-2-yl}- carbonyl}-1,2-dihydro-3H-benz[e]indole formation in presence of porcine mucosa alkaline phosphatase at pH 7.4; assay type: physicochemical; conditions: pig, isolated protein
[18] = Prodrug conversion assessed as 1-[S]-(Chloromethyl)-5-hydroxy-3-{{5-[5-(4-methyldithio-3,3- dimethyl butyryl)indol-2-yl-carbonyl amino]indole-2-yl}carbonyl}- 1,2-dihydro-3H-benz[e]indole formation in presence of bovine liver alkaline phosphatase at pH 7.4; assay type: physicochemical; conditions: cattle, isolated protein
[19] = Prodrug conversion assessed as 1-[S]-(Chloromethyl)-5-hydroxy-3-{{5-[5-(4-methyldithio-3,3- dimethyl butyryl)indol-2-yl-carbonyl amino]indole-2-yl}carbonyl}- 1,2-dihydro-3H-benz[e]indole formation in presence of bovine kidney alkaline phosphatase at pH 7.4; assay type: physicochemical; conditions: cattle, isolated protein
[20] = Prodrug conversion assessed as 1-[S]-(Chloromethyl)-5-hydroxy-3-{{5-[5-(4-methyldithio-3,3- dimethyl butyryl)indol-2-yl-carbonyl amino]indole-2-yl}carbonyl}- 1,2-dihydro-3H-benz[e]indole formation in presence of rabbit intestine alkaline phosphatase at pH 7.4; assay type: physicochemical; conditions: in vitro

Row | SMILES | Drug metabolism [1] | solubility at 0.75 h [2] | solubility at 0.75 h [3] | solubility at 0.75 h [4] | IC50 [5] | IC50 [6] | Drug metabolism [7] | Drug metabolism [8] | Drug metabolism [9] | Drug metabolism [10] | solubility [11] | solubility [12] | solubility [13] | solubility [14] | solubility [15] | Drug metabolism [16] | Drug metabolism [17] | Drug metabolism [18] | Drug metabolism [19] | Drug metabolism [20]
1 | CSSCCC(=O)Nc1ccc2[nH]c(C(=O)Nc3ccc4[nH]c(C(=O)N5C[C@@H](CCl)c6c5cc(OP(=O)(O)O)c5ccccc65)cc4c3)cc2c1 | Active | 0.019 mM (≈ 14.5 µg/mL) | 4.7 mM (≈ 3590 µg/mL) | > 6 mM | 2.9 nM | 0.03 nM | Active | Active | Active | Active | soluble | soluble | soluble | soluble | soluble | Active | Active | – | – | –
2 | CSSC(C)(C)CCC(=O)Nc1ccc2[nH]c(C(=O)Nc3ccc4[nH]c(C(=O)N5C[C@@H](CCl)c6c5cc(OP(=O)(O)O)c5ccccc65)cc4c3)cc2c1 | Active | 0.019 mM (≈ 15.3 µg/mL) | 4.6 mM (≈ 3710 µg/mL) | > 6 mM | 2.8 nM | 0.025 nM | Active | Active | Active | Active | soluble | soluble | soluble | soluble | soluble | – | – | Active | Active | Active
